# Data published in ChEMBL document CHEMBL4706624, “Synthesis and evaluation of new quinazoline-benzimidazole hybrids as potent anti-microbial agents against multidrug resistant Staphylococcus aureus and Mycobacterium tuberculosis” (Eur J Med Chem, 2021).
# Assays:
# Escherichia coli = experiment: Antibacterial activity against Escherichia coli ATCC 25922 measured after 16 to 18 hrs; format: functional; conditions: time 16-18 hrs
# Procedure, shortened: (§1)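 Broth microdilution MIC. Strains grown on MHA; a single colony was grown overnight in CA-MHB at 37 °C with shaking for 18–24 h. Cultures were diluted by OD600 to ~10⁶ cfu/mL and exposed to compound at […]. Plates were incubated at 37 °C for 16-18 h. MIC = lowest concentration with no visible growth. Levofloxacin was the reference. Three independent runs, each in duplicate.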
# Staphylococcus aureus [1] = experiment: Antibacterial activity against Staphylococcus aureus ATCC 29213 measured after 16 to 18 hrs; format: functional; conditions: time 16-18 hrs; procedure, shortened: as §1
# Klebsiella pneumoniae = experiment: Antibacterial activity against Klebsiella pneumoniae BAA-1705 measured after 16 to 18 hrs; format: functional; conditions: ATCC BAA-1705, time 16-18 hrs; procedure, shortened: as §1
# Acinetobacter baumannii = experiment: Antibacterial activity against Acinetobacter baumannii BAA1605 measured after 16 to 18 hrs; format: functional; conditions: time 16-18 hrs; procedure, shortened: as §1
# Pseudomonas aeruginosa = experiment: Antibacterial activity against Pseudomonas aeruginosa ATCC 27853 measured after 16 to 18 hrs; format: functional; conditions: time 16-18 hrs; procedure, shortened: as §1
# [2] = test system: Mycobacterium tuberculosis; experiment: Antitubercular activity against Mycobacterium tuberculosis H37Rv ATCC 27294 measured after 7 days by broth microdilution method; format: functional; conditions: H37Rv ATCC 27294, 168 h, time 7 day
# Procedure, shortened: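 H37Rv in Middlebrook 7H9 with 10% ADC, 0.2% glycerol, 0.05% Tween-80. Inoculum ~10⁶ cfu/mL set by OD600. Twofold serial dilutions, 0.0064–0.00005 g/100 mL. Incubated at 37 °C for 7 days, then Presto blue resazurin read-out. MIC = lowest concentration inhibiting visible growth. Triplicate runs, each in duplicate.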
# [3] = test system: Mycobacteroides abscessus; experiment: Antimycobacterial activity against Mycobacterium abscessus ATCC 19977 by broth microdilution method; format: functional
# Procedure, shortened: (§2)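 Broth microdilution MIC in Middlebrook 7H9 with 10% ADC-Tween-80 (BSA, dextrose, 0.2% glycerol, 0.05% Tween-80). Inoculum ~10⁶ cfu/mL set by OD600. Compounds were twofold serially diluted, 0.0064–0.00005 g/100 mL (DMSO stocks). Presto blue resazurin dye was used as read-out. MIC = lowest concentration inhibiting visible growth. Triplicate runs, each in duplicate.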
# [4] = test system: Mycolicibacterium fortuitum; experiment: Antimycobacterial activity against Mycobacterium fortuitum ATCC 6841 by broth microdilution method; format: functional; procedure, shortened: as §2
# Mycobacteroides chelonae = experiment: Antimycobacterial activity against Mycobacterium chelonae ATCC 35752 by broth microdilution method; format: functional; procedure, shortened: as §2
# [5] = Cytotoxicity against African green monkey Vero cells assessed as reduction in cell viability measured after 72 hrs by MTT assay; format: cell-based; conditions: chlorocebus sabaeus
# Procedure, shortened: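 Vero cells (ATCC CCL-81), ~10³ cells/well, held 24 h at 37 °C in 5% CO₂. Compound at 100–5 mg/L for 72 h. MTT was added for 4 h, formazan dissolved in DMSO, OD read at 540 nm. CC50 = concentration giving 50% viability reduction. Doxorubicin was the positive control. Triplicate.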
# [6] = Selectivity index, ratio of CC50 for cytotoxicity against African green monkey Vero cells to MIC for antibacterial activity against Staphylococcus aureus ATCC 29213; format: toxicity, cell-based; conditions: read-out: Selectivity Index
# Procedure, shortened: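 SI = Vero CC50 (MTT, 72 h) divided by MIC against S. aureus ATCC 29213 (CA-MHB broth microdilution, 16-18 h, 37 °C).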
# Staphylococcus aureus [7] = experiment: Antibacterial activity against methicillin-sensitive Staphylococcus aureus ATCC 29213 measured after 16 to 18 hrs; format: functional; conditions: time 16-18 hrs; procedure, shortened: as §1
# Staphylococcus aureus [8] = experiment: Antibacterial activity against methicillin-resistant Staphylococcus aureus NR100 measured after 16 to 18 hrs; format: functional; conditions: time 16-18 hrs; procedure, shortened: as §1
# Staphylococcus aureus [9] = experiment: Antibacterial activity against methicillin-resistant Staphylococcus aureus NR119 measured after 16 to 18 hrs; format: functional; conditions: time 16-18 hrs; procedure, shortened: as §1
# Staphylococcus aureus [10] = experiment: Antibacterial activity against methicillin-resistant Staphylococcus aureus NR10129 measured after 16 to 18 hrs; format: functional; conditions: time 16-18 hrs; procedure, shortened: as §1
# Staphylococcus aureus [11] = experiment: Antibacterial activity against methicillin-resistant Staphylococcus aureus NR10198 measured after 16 to 18 hrs; format: functional; conditions: time 16-18 hrs; procedure, shortened: as §1
# Staphylococcus aureus [12] = experiment: Antibacterial activity against methicillin-resistant Staphylococcus aureus NR10192 measured after 16 to 18 hrs; format: functional; conditions: time 16-18 hrs; procedure, shortened: as §1
# Staphylococcus aureus [13] = experiment: Antibacterial activity against methicillin-resistant Staphylococcus aureus NR10186 measured after 16 to 18 hrs; format: functional; conditions: time 16-18 hrs; procedure, shortened: as §1
# Staphylococcus aureus [14] = experiment: Antibacterial activity against methicillin-resistant Staphylococcus aureus NR10193 measured after 16 to 18 hrs; format: functional; conditions: time 16-18 hrs; procedure, shortened: as §1
# Staphylococcus aureus [15] = experiment: Antibacterial activity against methicillin-resistant Staphylococcus aureus NR10194 measured after 16 to 18 hrs; format: functional; conditions: time 16-18 hrs; procedure, shortened: as §1
# Staphylococcus aureus [16] = experiment: Antibacterial activity against methicillin-resistant Staphylococcus aureus NR10191 measured after 16 to 18 hrs; format: functional; conditions: time 16-18 hrs; procedure, shortened: as §1
# Staphylococcus aureus [17] = experiment: Antibacterial activity against vancomycin-resistant Staphylococcus aureus VRS1 measured after 16 to 18 hrs; format: functional; conditions: time 16-18 hrs; procedure, shortened: as §1
# Staphylococcus aureus [18] = experiment: Antibacterial activity against vancomycin-resistant Staphylococcus aureus VRS4 measured after 16 to 18 hrs; format: functional; conditions: time 16-18 hrs; procedure, shortened: as §1
# Staphylococcus aureus [19] = experiment: Antibacterial activity against vancomycin-resistant Staphylococcus aureus VRS12 measured after 16 to 18 hrs; format: functional; conditions: time 16-18 hrs; procedure, shortened: as §1
SMILES,MIC (Escherichia coli),MIC (Staphylococcus aureus [1]),MIC (Klebsiella pneumoniae),MIC (Acinetobacter baumannii),MIC (Pseudomonas aeruginosa),CC50 at 72 h [5],selectivity ratio [6],MIC (Staphylococcus aureus [7]),MIC (Staphylococcus aureus [8]),MIC (Staphylococcus aureus [9]),MIC (Staphylococcus aureus [10]),MIC (Staphylococcus aureus [11]),MIC (Staphylococcus aureus [12]),MIC (Staphylococcus aureus [13]),MIC (Staphylococcus aureus [14]),MIC (Staphylococcus aureus [15]),MIC (Staphylococcus aureus [16]),MIC (Staphylococcus aureus [17]),MIC (Staphylococcus aureus [18]),MIC (Staphylococcus aureus [19]),also measured
Clc1ccc2[nH]c(-c3ccc(Nc4nc(-c5ccccc5)nc5ccccc45)cc3)nc2c1,> 64 µg/mL,8 µg/mL,> 64 µg/mL,> 64 µg/mL,> 64 µg/mL,100 µg/mL,12.5,8 µg/mL,8 µg/mL,8 µg/mL,8 µg/mL,4 µg/mL,8 µg/mL,8 µg/mL,16 µg/mL,8 µg/mL,16 µg/mL,4 µg/mL,8 µg/mL,8 µg/mL,MIC [2]: 32 µg/mL; MIC [3]: > 64 µg/mL; MIC [4]: 32 µg/mL; MIC (Mycobacteroides chelonae): 32 µg/mL
c1ccc(-c2nc(Nc3ccc(-c4nc5ccccc5[nH]4)cc3)c3ccccc3n2)cc1,> 64 µg/mL,8 µg/mL,> 64 µg/mL,> 64 µg/mL,> 64 µg/mL,80 µg/mL,10,8 µg/mL,32 µg/mL,8 µg/mL,16 µg/mL,4 µg/mL,32 µg/mL,8 µg/mL,16 µg/mL,8 µg/mL,16 µg/mL,8 µg/mL,8 µg/mL,16 µg/mL,MIC [2]: > 64 µg/mL; MIC [3]: > 64 µg/mL; MIC [4]: > 64 µg/mL; MIC (Mycobacteroides chelonae): > 64 µg/mL
Fc1ccc2[nH]c(-c3ccc(Nc4nc(-c5ccc(Cl)cc5)nc5ccccc45)cc3)nc2c1,> 64 µg/mL,4 µg/mL,> 64 µg/mL,> 64 µg/mL,> 64 µg/mL,50 µg/mL,12.5,4 µg/mL,4 µg/mL,4 µg/mL,4 µg/mL,8 µg/mL,2 µg/mL,4 µg/mL,8 µg/mL,4 µg/mL,8 µg/mL,4 µg/mL,2 µg/mL,4 µg/mL,–
C[C@H]1COc2c(N3CCN(C)CC3)c(F)cc3c(=O)c(C(=O)O)cn1c23.C[C@H]1COc2c(N3CCN(C)CC3)c(F)cc3c(=O)c(C(=O)O)cn1c23.O [LEVOFLOXACIN],0.125 µg/mL,0.015 µg/mL,64 µg/mL,–,0.5 µg/mL,–,–,0.125 µg/mL,0.25 µg/mL,16 µg/mL,0.25 µg/mL,8 µg/mL,16 µg/mL,8 µg/mL,32 µg/mL,0.125 µg/mL,32 µg/mL,32 µg/mL,> 64 µg/mL,32 µg/mL,MIC [3]: 1 µg/mL; MIC [4]: 0.03 µg/mL; MIC (Mycobacteroides chelonae): 0.03 µg/mL
Clc1ccc(-c2nc(Nc3ccc(-c4nc5ccccc5[nH]4)cc3)c3ccccc3n2)cc1,> 64 µg/mL,4 µg/mL,> 64 µg/mL,> 64 µg/mL,> 64 µg/mL,50 µg/mL,12.5,8 µg/mL,8 µg/mL,32 µg/mL,8 µg/mL,8 µg/mL,4 µg/mL,16 µg/mL,8 µg/mL,8 µg/mL,8 µg/mL,4 µg/mL,8 µg/mL,8 µg/mL,–
CCCCCCCCCC(=O)N[C@@H](Cc1c[nH]c2ccccc12)C(=O)N[C@H](CC(N)=O)C(=O)N[C@@H](CC(=O)O)C(=O)N[C@@H]1C(=O)NCC(=O)N[C@@H](CCCN)C(=O)N[C@@H](CC(=O)O)C(=O)N[C@H](C)C(=O)N[C@@H](CC(=O)O)C(=O)NCC(=O)N[C@H](CO)C(=O)N[C@@H]([C@H](C)CC(=O)O)C(=O)N[C@@H](CC(=O)c2ccccc2N)C(=O)O[C@@H]1C,–,–,–,–,–,–,–,1 µg/mL,1 µg/mL,1 µg/mL,0.5 µg/mL,0.5 µg/mL,1 µg/mL,0.5 µg/mL,1 µg/mL,0.5 µg/mL,1 µg/mL,1 µg/mL,0.5 µg/mL,0.5 µg/mL,–
C[C@@H](O)[C@H]1C(=O)N2C(C(=O)O)=C(S[C@@H]3CN[C@H](C(=O)N(C)C)C3)[C@H](C)[C@H]12 [MEROPENEM],–,–,–,–,–,–,–,0.0625 µg/mL,32 µg/mL,64 µg/mL,4 µg/mL,4 µg/mL,64 µg/mL,8 µg/mL,64 µg/mL,1 µg/mL,64 µg/mL,64 µg/mL,64 µg/mL,16 µg/mL,–
